Reference: ChEMBL document CHEMBL4689842, “EUbOPEN Chemogenomics Library wave 1” (2021)

System: HEK-293T
Experiment: Multiplex assay against HEK293T;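 for Population Tubulin-Different-Phenotype (%): share of the cells with healthy nuclei that show this phenotype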
Format: toxicity, cell-based
Details: human
Procedure, shortened: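 Live cells were stained at seeding with Hoechst33342, BioTracker Green Microtubule Cytoskeleton Dye, MitoTracker Red and Annexin V Alexa Fluor 680. Following compound addition, they were imaged on a CQ1 microscope at 37°C and 5% CO2 and gated by CellPathfinder machine learning into Hoechst high-intensity objects or normal cells, with normal cells split into healthy, pyknosed or fragmented nuclei and pyknosed cells into mitotic or apoptotic. Tubulin, mitochondrial-mass and membrane-permeability phenotypes are per cents of healthy-nucleus cells.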

[1] = 12 h, 1 µM, compound concentration 1 uM, replicate 1
[2] = 12 h, 1 µM, compound concentration 1 uM, replicate 2
[3] = 12 h, 10 µM, compound concentration 10 uM, replicate 1
[4] = 12 h, 10 µM, compound concentration 10 uM, replicate 2
[5] = 24 h, 1 µM, compound concentration 1 uM, replicate 1
[6] = 24 h, 1 µM, compound concentration 1 uM, replicate 2
[7] = 24 h, 10 µM, compound concentration 10 uM, replicate 1
[8] = 24 h, 10 µM, compound concentration 10 uM, replicate 2
[9] = 48 h, 1 µM, compound concentration 1 uM, replicate 1
[10] = 48 h, 1 µM, compound concentration 1 uM, replicate 2
[11] = 48 h, 10 µM, compound concentration 10 uM, replicate 1
[12] = 48 h, 10 µM, compound concentration 10 uM, replicate 2

## CNC(=O)c1cc(Oc2ccc(NC(=O)Nc3cc(C(C)(C)C)nn3-c3ccc4ncccc4c3)c(F)c2)ccn1 [REBASTINIB]
[1]
  Population Apoptotic (%): 22%
  Population Fragmented Nuclei (%): 22%
  Population Healthy Nuclei (%): 66%
  Population Hoechst High Intensity Objects (%): 15%
  Population Membrane Permeable-Phenotype (%): 11%
  Population Mitochondria Different-Phenotype (%): 4%
  Population Mitotic Cells (%): 77%
  Population Normal (%): 84%
  Population Pyknosed Nuclei (%): 10%
  Population Tubulin-Different-Phenotype (%): 3%
  Total Cell Count: 638
[2]
  Population Apoptotic (%): 11%
  Population Fragmented Nuclei (%): 11%
  Population Healthy Nuclei (%): 85%
  Population Hoechst High Intensity Objects (%): 4%
  Population Membrane Permeable-Phenotype (%): 7%
  Population Mitochondria Different-Phenotype (%): 3%
  Population Mitotic Cells (%): 88%
  Population Normal (%): 95%
  Population Pyknosed Nuclei (%): 3%
  Population Tubulin-Different-Phenotype (%): 6%
  Total Cell Count: 1893
[3]
  Population Apoptotic (%): 29%
  Population Fragmented Nuclei (%): 11%
  Population Healthy Nuclei (%): 41%
  Population Hoechst High Intensity Objects (%): 16%
  Population Membrane Permeable-Phenotype (%): 13%
  Population Mitochondria Different-Phenotype (%): 34%
  Population Mitotic Cells (%): 70%
  Population Normal (%): 83%
  Population Pyknosed Nuclei (%): 46%
  Population Tubulin-Different-Phenotype (%): 88%
  Total Cell Count: 515
[4]
  Population Apoptotic (%): 35%
  Population Fragmented Nuclei (%): 3%
  Population Healthy Nuclei (%): 78%
  Population Hoechst High Intensity Objects (%): 6%
  Population Membrane Permeable-Phenotype (%): 9%
  Population Mitochondria Different-Phenotype (%): 55%
  Population Mitotic Cells (%): 64%
  Population Normal (%): 93%
  Population Pyknosed Nuclei (%): 18%
  Population Tubulin-Different-Phenotype (%): 97%
  Total Cell Count: 672
[5]
  Population Apoptotic (%): 13%
  Population Fragmented Nuclei (%): 19%
  Population Healthy Nuclei (%): 74%
  Population Hoechst High Intensity Objects (%): 12%
  Population Membrane Permeable-Phenotype (%): 23%
  Population Mitochondria Different-Phenotype (%): 2%
  Population Mitotic Cells (%): 86%
  Population Normal (%): 87%
  Population Pyknosed Nuclei (%): 5%
  Population Tubulin-Different-Phenotype (%): 3%
  Total Cell Count: 727
[6]
  Population Apoptotic (%): 3%
  Population Fragmented Nuclei (%): 28%
  Population Healthy Nuclei (%): 69%
  Population Hoechst High Intensity Objects (%): 8%
  Population Membrane Permeable-Phenotype (%): 9%
  Population Mitochondria Different-Phenotype (%): 0%
  Population Mitotic Cells (%): 96%
  Population Normal (%): 91%
  Population Pyknosed Nuclei (%): 1%
  Population Tubulin-Different-Phenotype (%): 7%
  Total Cell Count: 2966
[7]
  Population Apoptotic (%): 46%
  Population Fragmented Nuclei (%): 14%
  Population Healthy Nuclei (%): 44%
  Population Hoechst High Intensity Objects (%): 15%
  Population Membrane Permeable-Phenotype (%): 8%
  Population Mitochondria Different-Phenotype (%): 58%
  Population Mitotic Cells (%): 53%
  Population Normal (%): 84%
  Population Pyknosed Nuclei (%): 40%
  Population Tubulin-Different-Phenotype (%): 92%
  Total Cell Count: 485
[8]
  Population Apoptotic (%): 43%
  Population Fragmented Nuclei (%): 3%
  Population Healthy Nuclei (%): 81%
  Population Hoechst High Intensity Objects (%): 5%
  Population Membrane Permeable-Phenotype (%): 7%
  Population Mitochondria Different-Phenotype (%): 63%
  Population Mitotic Cells (%): 56%
  Population Normal (%): 94%
  Population Pyknosed Nuclei (%): 15%
  Population Tubulin-Different-Phenotype (%): 98%
  Total Cell Count: 674

## CCCn1c(=O)c2[nH]c(C34CC5CC(CC3C5)C4)nc2n(CCC)c1=O [ROLOFYLLINE]
[1]
  Population Apoptotic (%): 63%
  Population Fragmented Nuclei (%): 14%
  Population Healthy Nuclei (%): 30%
  Population Hoechst High Intensity Objects (%): 15%
  Population Membrane Permeable-Phenotype (%): 3%
  Population Mitochondria Different-Phenotype (%): 84%
  Population Mitotic Cells (%): 36%
  Population Normal (%): 84%
  Population Pyknosed Nuclei (%): 55%
  Population Tubulin-Different-Phenotype (%): 70%
  Total Cell Count: 200
[2]
  Population Apoptotic (%): 12%
  Population Fragmented Nuclei (%): 6%
  Population Healthy Nuclei (%): 43%
  Population Hoechst High Intensity Objects (%): 4%
  Population Membrane Permeable-Phenotype (%): 10%
  Population Mitochondria Different-Phenotype (%): 18%
  Population Mitotic Cells (%): 87%
  Population Normal (%): 95%
  Population Pyknosed Nuclei (%): 50%
  Population Tubulin-Different-Phenotype (%): 15%
  Total Cell Count: 185
[3]
  Population Apoptotic (%): 78%
  Population Fragmented Nuclei (%): 12%
  Population Healthy Nuclei (%): 28%
  Population Hoechst High Intensity Objects (%): 15%
  Population Membrane Permeable-Phenotype (%): 1%
  Population Mitochondria Different-Phenotype (%): 96%
  Population Mitotic Cells (%): 21%
  Population Normal (%): 84%
  Population Pyknosed Nuclei (%): 59%
  Population Tubulin-Different-Phenotype (%): 80%
  Total Cell Count: 256
[4]
  Population Apoptotic (%): 41%
  Population Fragmented Nuclei (%): 5%
  Population Healthy Nuclei (%): 24%
  Population Hoechst High Intensity Objects (%): 9%
  Population Membrane Permeable-Phenotype (%): 12%
  Population Mitochondria Different-Phenotype (%): 84%
  Population Mitotic Cells (%): 58%
  Population Normal (%): 90%
  Population Pyknosed Nuclei (%): 69%
  Population Tubulin-Different-Phenotype (%): 87%
  Total Cell Count: 143
[5]
  Population Apoptotic (%): 50%
  Population Fragmented Nuclei (%): 14%
  Population Healthy Nuclei (%): 32%
  Population Hoechst High Intensity Objects (%): 22%
  Population Membrane Permeable-Phenotype (%): 1%
  Population Mitochondria Different-Phenotype (%): 77%
  Population Mitotic Cells (%): 49%
  Population Normal (%): 77%
  Population Pyknosed Nuclei (%): 53%
  Population Tubulin-Different-Phenotype (%): 83%
  Total Cell Count: 212
[6]
  Population Apoptotic (%): 15%
  Population Fragmented Nuclei (%): 4%
  Population Healthy Nuclei (%): 59%
  Population Hoechst High Intensity Objects (%): 3%
  Population Membrane Permeable-Phenotype (%): 11%
  Population Mitochondria Different-Phenotype (%): 17%
  Population Mitotic Cells (%): 85%
  Population Normal (%): 96%
  Population Pyknosed Nuclei (%): 36%
  Population Tubulin-Different-Phenotype (%): 38%
  Total Cell Count: 228
[7]
  Population Apoptotic (%): 77%
  Population Fragmented Nuclei (%): 13%
  Population Healthy Nuclei (%): 31%
  Population Hoechst High Intensity Objects (%): 14%
  Population Membrane Permeable-Phenotype (%): 2%
  Population Mitochondria Different-Phenotype (%): 97%
  Population Mitotic Cells (%): 22%
  Population Normal (%): 85%
  Population Pyknosed Nuclei (%): 54%
  Population Tubulin-Different-Phenotype (%): 71%
  Total Cell Count: 255
[8]
  Population Apoptotic (%): 40%
  Population Fragmented Nuclei (%): 7%
  Population Healthy Nuclei (%): 38%
  Population Hoechst High Intensity Objects (%): 7%
  Population Membrane Permeable-Phenotype (%): 22%
  Population Mitochondria Different-Phenotype (%): 75%
  Population Mitotic Cells (%): 60%
  Population Normal (%): 92%
  Population Pyknosed Nuclei (%): 53%
  Population Tubulin-Different-Phenotype (%): 87%
  Total Cell Count: 150
[9]
  Population Apoptotic (%): 50%
  Population Fragmented Nuclei (%): 20%
  Population Healthy Nuclei (%): 27%
  Population Hoechst High Intensity Objects (%): 23%
  Population Membrane Permeable-Phenotype (%): 4%
  Population Mitochondria Different-Phenotype (%): 61%
  Population Mitotic Cells (%): 49%
  Population Normal (%): 76%
  Population Pyknosed Nuclei (%): 52%
  Population Tubulin-Different-Phenotype (%): 70%
  Total Cell Count: 227
[10]
  Population Apoptotic (%): 8%
  Population Fragmented Nuclei (%): 6%
  Population Healthy Nuclei (%): 78%
  Population Hoechst High Intensity Objects (%): 4%
  Population Membrane Permeable-Phenotype (%): 14%
  Population Mitochondria Different-Phenotype (%): 7%
  Population Mitotic Cells (%): 91%
  Population Normal (%): 95%
  Population Pyknosed Nuclei (%): 15%
  Population Tubulin-Different-Phenotype (%): 30%
  Total Cell Count: 417
[11]
  Population Apoptotic (%): 64%
  Population Fragmented Nuclei (%): 18%
  Population Healthy Nuclei (%): 31%
  Population Hoechst High Intensity Objects (%): 12%
  Population Membrane Permeable-Phenotype (%): 4%
  Population Mitochondria Different-Phenotype (%): 98%
  Population Mitotic Cells (%): 35%
  Population Normal (%): 87%
  Population Pyknosed Nuclei (%): 50%
  Population Tubulin-Different-Phenotype (%): 87%
  Total Cell Count: 257
[12]
  Population Apoptotic (%): 67%
  Population Fragmented Nuclei (%): 11%
  Population Healthy Nuclei (%): 55%
  Population Hoechst High Intensity Objects (%): 7%
  Population Membrane Permeable-Phenotype (%): 16%
  Population Mitochondria Different-Phenotype (%): 62%
  Population Mitotic Cells (%): 32%
  Population Normal (%): 92%
  Population Pyknosed Nuclei (%): 32%
  Population Tubulin-Different-Phenotype (%): 86%
  Total Cell Count: 185
